# Measurements gathered from unrelated publications.
# Protocols differ between the studies behind these lines.
# Target: Serine/threonine-protein kinase STK11 (STK11, Homo sapiens, UniProt Q15831)
# One construct used (Q15831 1-433): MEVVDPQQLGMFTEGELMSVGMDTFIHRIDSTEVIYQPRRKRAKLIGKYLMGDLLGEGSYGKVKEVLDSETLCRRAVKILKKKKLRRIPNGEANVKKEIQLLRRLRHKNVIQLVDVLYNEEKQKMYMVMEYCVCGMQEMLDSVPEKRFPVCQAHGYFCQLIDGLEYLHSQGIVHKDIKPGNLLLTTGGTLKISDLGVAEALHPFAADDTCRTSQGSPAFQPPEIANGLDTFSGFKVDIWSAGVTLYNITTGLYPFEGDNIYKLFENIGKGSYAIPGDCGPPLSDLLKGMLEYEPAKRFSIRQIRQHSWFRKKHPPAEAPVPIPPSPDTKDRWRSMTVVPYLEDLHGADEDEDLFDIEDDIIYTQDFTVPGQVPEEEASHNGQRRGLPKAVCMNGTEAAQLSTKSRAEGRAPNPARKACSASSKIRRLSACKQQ
Compound,effect on,action,technique,tested at,measurement,result
C=CC(=O)N1CCC([C@@H]2CCNc3c(C(N)=O)c(-c4ccc(Oc5ccccc5)cc4)nn32)CC1,enzyme activity,inhibitor,,1 µM,inhibition,10%
C[C@H]1CC[C@H](n2c3cnccc3c3cnc(Nc4ccc5c(n4)CCN(C(=O)CO)C5)nc32)CC1,binding,,competition with immobilised ligand,1 µM,remaining binding,71%
CCCCC(=O)Nc1ccc(-c2ccc3ncn(CCC)c(=O)c3c2)cn1,binding,,competition with immobilised ligand,0.5 µM,remaining binding,84%
C#Cc1cnc(Nc2ccnc(CO)c2)nc1Nc1ccccc1S(C)(=O)=NC#N (stereo not drawn),cell-free assay,,,1 µM,remaining signal,45%
N#Cc1ccc(NC(=O)Nc2ccccc2)cc1,cell-free assay,,competition with immobilised ligand,25 µM,remaining binding,85%
COc1ccc2oc(-c3ccc4nc(N)oc4c3)c/c(=N\c3ccccc3NC(=O)CCN)c2c1,binding,,,1 µM,remaining binding,99%
COc1ccc2[nH]c3c4[nH]c5ccc(OC)cc5c4c4c(c3c2c1)C(=O)NC4=O,binding,,competition with immobilised ligand,1 µM,remaining binding,99%
CO[C@@H]1[C@H](N(C)C(=O)c2ccccc2)C[C@H]2O[C@]1(C)n1c3ccccc3c3c4c(c5c6ccccc6n2c5c31)C(=O)NC4,enzyme activity,inhibitor,,1 µM,inhibition,94%
CC(C)S(=O)(=O)c1ccc2nccc(Nc3ccc4sc(C5CCCC5)nc4c3)c2c1,enzyme activity,inhibitor,,1 µM,activity vs control,109%
